The target of assay [1] is Glycogen synthase kinase-3 alpha (Homo sapiens, UniProt P49840). The assay can be described thus: Competitive binding affinity to GSK3alpha (unknown origin) at 10 uM in presence of ATP relative to control. The method in brief:
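In vitro ATP-site competition binding format, run as one member of a diverse 128-kinase profiling panel. Each compound was tested at a single concentration across the whole panel.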

The target in assay [2] is T1, Myosin light chain kinase family member 4 (Homo sapiens) (UniProt Q86YV6).
T1 sequence (whole entry): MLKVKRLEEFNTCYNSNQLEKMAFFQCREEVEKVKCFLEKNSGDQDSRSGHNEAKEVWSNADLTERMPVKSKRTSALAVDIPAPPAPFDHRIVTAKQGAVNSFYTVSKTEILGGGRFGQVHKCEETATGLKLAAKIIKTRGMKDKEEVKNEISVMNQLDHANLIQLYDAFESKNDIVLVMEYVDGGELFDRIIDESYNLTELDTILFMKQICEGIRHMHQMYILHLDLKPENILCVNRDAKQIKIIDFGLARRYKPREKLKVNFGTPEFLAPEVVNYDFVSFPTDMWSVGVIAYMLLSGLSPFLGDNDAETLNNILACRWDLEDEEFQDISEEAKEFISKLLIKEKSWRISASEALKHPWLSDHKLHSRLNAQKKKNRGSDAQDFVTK
The assay can be described thus: Competitive binding affinity to SgK085 (unknown origin) at 10 uM in presence of ATP relative to control.

Assay [3] addresses Dual specificity mitogen-activated protein kinase kinase 2 (Homo sapiens) (UniProt P36507). Put plainly: Competitive binding affinity to MEK2 (unknown origin) at 10 uM in presence of ATP relative to control.
Assay [4] has as its target Mitogen-activated protein kinase kinase kinase kinase 4 (Homo sapiens) (UniProt O95819). The assay can be described thus: Competitive binding affinity to MAP4K4 (unknown origin) at 10 uM in presence of ATP relative to control.
For assay [5], the target named is T2, Serine/threonine-protein kinase LATS1 (Homo sapiens) (UniProt O95835).
T2 sequence (whole entry): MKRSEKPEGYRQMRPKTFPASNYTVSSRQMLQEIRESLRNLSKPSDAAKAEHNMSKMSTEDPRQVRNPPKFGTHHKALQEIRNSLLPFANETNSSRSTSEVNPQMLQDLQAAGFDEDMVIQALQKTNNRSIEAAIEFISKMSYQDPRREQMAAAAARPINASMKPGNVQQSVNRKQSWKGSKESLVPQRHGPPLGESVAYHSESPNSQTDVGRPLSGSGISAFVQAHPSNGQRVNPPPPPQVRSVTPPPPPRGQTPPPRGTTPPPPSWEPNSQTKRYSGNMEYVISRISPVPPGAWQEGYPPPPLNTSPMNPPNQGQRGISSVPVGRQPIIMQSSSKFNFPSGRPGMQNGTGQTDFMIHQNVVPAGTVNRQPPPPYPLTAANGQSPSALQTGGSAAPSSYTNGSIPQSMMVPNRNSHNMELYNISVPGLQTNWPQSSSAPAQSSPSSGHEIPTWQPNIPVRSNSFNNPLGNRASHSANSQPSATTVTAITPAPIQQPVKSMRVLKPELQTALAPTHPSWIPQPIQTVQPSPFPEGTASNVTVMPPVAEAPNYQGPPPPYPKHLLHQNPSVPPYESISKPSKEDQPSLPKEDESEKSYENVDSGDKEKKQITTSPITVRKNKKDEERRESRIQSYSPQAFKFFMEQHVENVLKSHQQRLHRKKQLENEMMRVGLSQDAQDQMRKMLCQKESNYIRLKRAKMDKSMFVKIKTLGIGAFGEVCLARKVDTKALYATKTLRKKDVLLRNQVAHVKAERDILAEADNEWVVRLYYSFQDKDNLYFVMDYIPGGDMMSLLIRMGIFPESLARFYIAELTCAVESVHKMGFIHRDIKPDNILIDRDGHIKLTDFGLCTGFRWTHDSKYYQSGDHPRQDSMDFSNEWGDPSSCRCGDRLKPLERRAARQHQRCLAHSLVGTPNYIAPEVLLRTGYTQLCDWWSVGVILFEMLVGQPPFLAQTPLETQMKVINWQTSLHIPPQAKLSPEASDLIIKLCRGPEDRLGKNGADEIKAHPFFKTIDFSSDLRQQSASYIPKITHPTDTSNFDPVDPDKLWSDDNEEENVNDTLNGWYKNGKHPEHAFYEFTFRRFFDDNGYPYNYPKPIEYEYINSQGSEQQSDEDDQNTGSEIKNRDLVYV
The assay can be described thus: Competitive binding affinity to LATS1 (unknown origin) at 10 uM in presence of ATP relative to control.

Assay [6] has as its system Epidermal growth factor receptor (Homo sapiens), P00533 [G719S]. Put plainly: Competitive binding affinity to EGFR G719S mutant (unknown origin) at 10 uM in presence of ATP relative to control. In outline: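 In vitro ATP-site competition binding assay, part of profiling against a diverse panel of 128 kinases. Each compound was tested at a single concentration of 10 µM. Kinome selectivity was summarized as S15 selectivity scores.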

Assay [7] deals with Activated CDC42 kinase 1 (Homo sapiens) (UniProt Q07912). Put plainly: Competitive binding affinity to TNK2 (unknown origin) at 10 uM in presence of ATP relative to control.
The target of assay [8] is Serine/threonine-protein kinase tousled-like 2 (Homo sapiens) (UniProt Q86UE8). The assay can be described thus: Competitive binding affinity to TLK2 (unknown origin) at 10 uM in presence of ATP relative to control.
Assay [9] concerns the target Ribosomal protein S6 kinase alpha-4 (Homo sapiens) (UniProt O75676). Put plainly: Competitive binding affinity to RPS6KA4 kinase domain 1 (unknown origin) at 10 uM in presence of ATP relative to control.
For assay [10], the target named is Protein kinase C eta type (Homo sapiens) (UniProt P24723). Put plainly: Competitive binding affinity to PRKCH (unknown origin) at 10 uM in presence of ATP relative to control.

Molecules are shown by their SMILES.

Sequence of Dual specificity mitogen-activated protein kinase kinase 2 (Homo sapiens) (P36507 whole entry): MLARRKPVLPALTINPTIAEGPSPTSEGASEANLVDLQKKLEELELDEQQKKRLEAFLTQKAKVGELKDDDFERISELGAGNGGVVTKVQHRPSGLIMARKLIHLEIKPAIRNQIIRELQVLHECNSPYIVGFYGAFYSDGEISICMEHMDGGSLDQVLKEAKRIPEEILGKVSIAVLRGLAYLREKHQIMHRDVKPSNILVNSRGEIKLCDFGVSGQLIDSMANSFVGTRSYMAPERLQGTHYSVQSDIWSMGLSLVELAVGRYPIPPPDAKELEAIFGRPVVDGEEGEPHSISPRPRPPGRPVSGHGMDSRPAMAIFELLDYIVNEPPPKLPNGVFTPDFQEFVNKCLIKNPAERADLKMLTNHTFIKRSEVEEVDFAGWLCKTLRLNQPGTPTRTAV
Sequence of Glycogen synthase kinase-3 alpha (P49840 2-483 limits assumed): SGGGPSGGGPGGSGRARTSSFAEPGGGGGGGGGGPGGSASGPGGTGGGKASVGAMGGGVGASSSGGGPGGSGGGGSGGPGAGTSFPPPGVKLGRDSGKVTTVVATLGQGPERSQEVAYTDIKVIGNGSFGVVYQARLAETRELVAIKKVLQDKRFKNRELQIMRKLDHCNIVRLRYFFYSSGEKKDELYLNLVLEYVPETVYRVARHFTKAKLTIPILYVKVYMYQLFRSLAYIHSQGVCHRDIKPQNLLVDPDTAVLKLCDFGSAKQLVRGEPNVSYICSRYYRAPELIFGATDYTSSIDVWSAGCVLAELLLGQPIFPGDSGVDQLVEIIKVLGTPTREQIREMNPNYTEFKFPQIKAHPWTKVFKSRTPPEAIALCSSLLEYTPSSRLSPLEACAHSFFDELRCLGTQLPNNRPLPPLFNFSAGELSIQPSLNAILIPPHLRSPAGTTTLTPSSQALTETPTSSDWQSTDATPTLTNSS
Sequence of Protein kinase C eta type (Homo sapiens) (P24723 whole entry): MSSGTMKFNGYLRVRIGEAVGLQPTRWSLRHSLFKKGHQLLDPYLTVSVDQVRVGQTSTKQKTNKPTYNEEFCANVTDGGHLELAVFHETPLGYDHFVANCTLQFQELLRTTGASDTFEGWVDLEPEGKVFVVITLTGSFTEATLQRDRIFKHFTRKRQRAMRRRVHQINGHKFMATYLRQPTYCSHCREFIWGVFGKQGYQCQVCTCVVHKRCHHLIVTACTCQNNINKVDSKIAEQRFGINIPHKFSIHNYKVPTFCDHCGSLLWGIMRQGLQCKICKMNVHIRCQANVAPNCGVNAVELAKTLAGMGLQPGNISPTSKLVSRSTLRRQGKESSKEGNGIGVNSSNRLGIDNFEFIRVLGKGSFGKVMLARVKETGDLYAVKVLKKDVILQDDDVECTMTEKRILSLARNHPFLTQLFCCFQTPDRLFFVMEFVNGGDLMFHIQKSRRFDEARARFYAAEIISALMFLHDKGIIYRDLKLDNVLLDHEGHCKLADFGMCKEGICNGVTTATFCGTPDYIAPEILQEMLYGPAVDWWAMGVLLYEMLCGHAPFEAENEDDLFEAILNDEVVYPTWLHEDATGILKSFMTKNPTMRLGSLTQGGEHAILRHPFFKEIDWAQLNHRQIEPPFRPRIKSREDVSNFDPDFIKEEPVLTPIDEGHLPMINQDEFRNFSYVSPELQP
Sequence of Activated CDC42 kinase 1 (Homo sapiens) (Q07912 whole entry, looked up): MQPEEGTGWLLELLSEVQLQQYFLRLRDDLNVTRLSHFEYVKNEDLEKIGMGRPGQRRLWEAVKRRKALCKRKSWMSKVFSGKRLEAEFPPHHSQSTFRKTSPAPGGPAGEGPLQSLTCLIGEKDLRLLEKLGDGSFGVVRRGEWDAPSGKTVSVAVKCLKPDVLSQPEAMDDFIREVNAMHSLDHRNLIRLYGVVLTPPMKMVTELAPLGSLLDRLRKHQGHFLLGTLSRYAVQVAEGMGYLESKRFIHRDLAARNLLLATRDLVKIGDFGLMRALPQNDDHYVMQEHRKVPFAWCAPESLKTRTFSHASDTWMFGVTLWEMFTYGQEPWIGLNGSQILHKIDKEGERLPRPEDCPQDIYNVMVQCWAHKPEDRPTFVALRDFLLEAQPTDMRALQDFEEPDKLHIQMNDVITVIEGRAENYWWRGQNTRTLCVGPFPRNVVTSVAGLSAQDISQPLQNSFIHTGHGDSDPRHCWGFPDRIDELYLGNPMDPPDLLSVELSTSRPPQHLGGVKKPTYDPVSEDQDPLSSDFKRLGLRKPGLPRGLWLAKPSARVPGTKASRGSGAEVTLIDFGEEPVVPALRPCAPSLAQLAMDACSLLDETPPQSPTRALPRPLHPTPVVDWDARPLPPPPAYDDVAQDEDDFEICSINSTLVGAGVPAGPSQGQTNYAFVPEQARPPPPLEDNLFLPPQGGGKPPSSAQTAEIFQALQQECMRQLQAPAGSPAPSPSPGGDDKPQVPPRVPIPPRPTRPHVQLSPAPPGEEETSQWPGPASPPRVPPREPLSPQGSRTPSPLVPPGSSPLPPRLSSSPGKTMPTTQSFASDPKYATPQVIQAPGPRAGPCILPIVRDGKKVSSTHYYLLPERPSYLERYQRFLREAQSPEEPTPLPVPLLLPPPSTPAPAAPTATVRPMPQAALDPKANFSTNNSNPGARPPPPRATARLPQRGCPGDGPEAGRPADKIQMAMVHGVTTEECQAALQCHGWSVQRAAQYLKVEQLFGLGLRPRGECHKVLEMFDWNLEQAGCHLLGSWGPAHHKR
Sequence of Epidermal growth factor receptor (Homo sapiens), P00533 [G719S] (P00533 whole entry G719S): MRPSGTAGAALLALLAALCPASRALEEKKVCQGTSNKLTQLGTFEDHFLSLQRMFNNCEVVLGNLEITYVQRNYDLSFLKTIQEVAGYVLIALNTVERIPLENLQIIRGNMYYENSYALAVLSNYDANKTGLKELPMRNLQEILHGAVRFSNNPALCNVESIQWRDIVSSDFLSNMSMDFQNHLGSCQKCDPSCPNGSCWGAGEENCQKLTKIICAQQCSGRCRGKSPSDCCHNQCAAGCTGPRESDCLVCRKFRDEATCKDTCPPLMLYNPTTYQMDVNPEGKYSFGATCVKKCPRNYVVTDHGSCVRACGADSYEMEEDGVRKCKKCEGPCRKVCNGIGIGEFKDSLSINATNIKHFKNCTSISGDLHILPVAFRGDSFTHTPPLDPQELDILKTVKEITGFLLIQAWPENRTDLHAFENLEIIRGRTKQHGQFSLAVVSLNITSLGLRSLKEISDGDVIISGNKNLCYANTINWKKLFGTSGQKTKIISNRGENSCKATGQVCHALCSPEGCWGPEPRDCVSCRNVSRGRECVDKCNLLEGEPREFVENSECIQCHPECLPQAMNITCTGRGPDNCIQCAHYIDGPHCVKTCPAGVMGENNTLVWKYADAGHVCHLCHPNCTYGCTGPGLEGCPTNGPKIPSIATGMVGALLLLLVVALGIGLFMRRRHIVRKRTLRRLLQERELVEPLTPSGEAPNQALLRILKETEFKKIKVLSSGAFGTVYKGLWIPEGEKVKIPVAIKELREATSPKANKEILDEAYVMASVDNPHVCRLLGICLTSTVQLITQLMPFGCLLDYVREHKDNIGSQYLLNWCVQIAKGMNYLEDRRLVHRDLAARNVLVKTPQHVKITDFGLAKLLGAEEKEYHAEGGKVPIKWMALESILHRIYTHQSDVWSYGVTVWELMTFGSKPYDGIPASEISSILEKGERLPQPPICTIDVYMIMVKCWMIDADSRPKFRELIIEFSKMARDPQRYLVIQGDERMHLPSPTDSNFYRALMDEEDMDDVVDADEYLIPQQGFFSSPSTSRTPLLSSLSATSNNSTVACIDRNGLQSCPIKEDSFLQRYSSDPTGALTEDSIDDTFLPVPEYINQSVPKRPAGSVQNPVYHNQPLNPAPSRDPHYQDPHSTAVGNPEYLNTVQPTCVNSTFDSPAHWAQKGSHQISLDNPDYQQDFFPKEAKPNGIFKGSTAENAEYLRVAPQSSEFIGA
Sequence of Mitogen-activated protein kinase kinase kinase kinase 4 (Homo sapiens) (O95819 2-1239 limits assumed): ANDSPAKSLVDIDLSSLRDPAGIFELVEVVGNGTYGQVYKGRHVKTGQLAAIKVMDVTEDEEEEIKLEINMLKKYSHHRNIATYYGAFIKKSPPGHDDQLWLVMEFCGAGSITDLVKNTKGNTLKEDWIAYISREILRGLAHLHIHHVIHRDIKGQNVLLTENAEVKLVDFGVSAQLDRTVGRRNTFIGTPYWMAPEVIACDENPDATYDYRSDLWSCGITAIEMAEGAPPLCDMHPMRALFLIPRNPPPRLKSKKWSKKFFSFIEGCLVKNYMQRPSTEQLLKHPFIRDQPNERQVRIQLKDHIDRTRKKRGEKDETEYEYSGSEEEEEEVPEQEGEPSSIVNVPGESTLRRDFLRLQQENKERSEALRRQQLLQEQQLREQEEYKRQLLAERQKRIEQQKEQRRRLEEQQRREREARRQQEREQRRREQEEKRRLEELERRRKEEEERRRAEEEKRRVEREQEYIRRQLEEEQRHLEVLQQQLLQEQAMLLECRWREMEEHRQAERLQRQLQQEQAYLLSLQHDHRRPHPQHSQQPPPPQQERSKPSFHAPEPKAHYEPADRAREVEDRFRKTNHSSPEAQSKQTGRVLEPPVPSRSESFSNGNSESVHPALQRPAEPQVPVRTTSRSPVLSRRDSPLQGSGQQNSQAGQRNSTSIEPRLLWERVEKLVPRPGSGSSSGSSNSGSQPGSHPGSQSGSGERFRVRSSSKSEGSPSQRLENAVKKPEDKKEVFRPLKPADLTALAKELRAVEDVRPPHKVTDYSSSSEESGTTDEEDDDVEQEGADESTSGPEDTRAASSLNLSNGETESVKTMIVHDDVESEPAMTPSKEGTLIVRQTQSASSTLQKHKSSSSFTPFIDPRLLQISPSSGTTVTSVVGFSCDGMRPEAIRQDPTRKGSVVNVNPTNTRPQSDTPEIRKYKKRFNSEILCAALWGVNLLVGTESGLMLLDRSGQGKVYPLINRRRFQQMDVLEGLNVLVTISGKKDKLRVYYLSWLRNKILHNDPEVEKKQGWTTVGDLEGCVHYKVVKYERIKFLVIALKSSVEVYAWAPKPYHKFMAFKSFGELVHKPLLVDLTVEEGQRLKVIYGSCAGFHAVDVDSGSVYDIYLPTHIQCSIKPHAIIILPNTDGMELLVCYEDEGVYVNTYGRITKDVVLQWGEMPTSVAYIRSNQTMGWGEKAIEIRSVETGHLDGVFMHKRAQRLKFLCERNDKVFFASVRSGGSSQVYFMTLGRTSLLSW

Turning to `CS(=O)(=O)CCCOc1cccc2c1ccn2-c1ccnc(N[C@H]2CC[C@H](C(=O)N3CCC(O)CC3)CC2)n1`, the inhibition in assay [1] and in assay [2] was over 85% throughout.
Regarding `O[C@H]1CC[C@H](Nc2nccc(-n3ccc4ccccc43)n2)CC1`, the inhibition (as a rule, how much of the control response was suppressed) is under 50% in assay [3]; under 50% in assay [4]; under 50% in assay [5]; 91% in assay [1]; under 50% in assay [6]; under 50% in assay [7]. Also, the inhibition is under 50% in assay [8], 98% in assay [2], under 50% in assay [9] and under 50% in [10].
Turning to `O[C@H]1CC[C@H](Nc2nccc(-n3ncc4ccccc43)n2)CC1`, the inhibition is under 50% in assay [3]; 64% in [4]; under 50% in [5]; 99% in assay [1]; under 50% in [6]; under 50% in assay [7]. Besides, the inhibition in [8] was under 50%; in assay [2] it was 96%; in [9], under 50%; in [10], under 50%.
On to `O[C@H]1CC[C@H](Nc2nccc(-c3n[nH]c4ccccc34)n2)CC1`, for which the inhibition in assay [4] was 95%; in [1], 97%; in assay [6], under 50%; in assay [7], under 50%; in [8], 96%; in assay [9], 99%. Further, the inhibition in assay [10] was under 50%.
Take `O[C@H]1CC[C@H](Nc2nccc(-n3nnc4ccccc43)n2)CC1`: the inhibition in [3] was under 50%; in assay [4] it was under 50%; in assay [5], under 50%; in assay [1], 100%; in [6], under 50%; in assay [7], under 50%. The inhibition in [8] is under 50%; in assay [2], 97%; in [9], under 50%; in assay [10], under 50%.
